# NPY-Y1 antag – antagonists of human neuropeptide Y receptor Y1 | P25929 | HEK293-CNG Y1 cells, membrane potential fluorescence; NPY at EC95, then isoproterenol | inhibition, % at 3.6 µM | 200,000 compounds, 1% hits | AID 1040;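 active = inhibition above the campaign mean inhibition of all tested compounds plus 3 SD, cut at about 20% in these data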;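 also: 0% = DMSO wells given NPY plus isoproterenol and 100% = isoproterenol alone without NPY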
#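 Assay system: HEK293 cells with Y1 receptor plus CNG channel | Probe or stimulus: NPY (25 nM), isoproterenol (1 µM), Ro 20-1724 (25 µM) | Timing: Compound incubation 1 h at room temperature, readout 45 min post-stimulation | Measured by: Membrane-potential fluorescent dye readout | Benchmarks: High control isoproterenol alone, low control NPY with isoproterenol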
# NPY1 pot ag – potentiates or activates human NPY-Y1 receptor | P25929 | NPY-Y1 expressing cells, potentiator/agonist activation | activation, % at 3.6 µM | 220,000 compounds, 0.37% hits | AID 1304; in the data active = activation above about 33%, passing the limit was not always enough;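 also: cells stimulated with NPY at EC10 then isoproterenol at EC100; 0% = low agonist plus stimulus and 100% = saturating agonist plus stimulus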
# NPY Y2 blocker – blocks the human neuropeptide Y Y2 receptor | AID 793 | inhibition, % at 2.7 µM | NPY-Y2 expressing cells, antagonist mode | 140,000 compounds, 0.99% hits | P49146; in the data active = inhibition above about 17%;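 also: 0% = vehicle with agonist challenge and 100% = reference antagonist with challenge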
# Target sequence (P49146 whole entry, looked up): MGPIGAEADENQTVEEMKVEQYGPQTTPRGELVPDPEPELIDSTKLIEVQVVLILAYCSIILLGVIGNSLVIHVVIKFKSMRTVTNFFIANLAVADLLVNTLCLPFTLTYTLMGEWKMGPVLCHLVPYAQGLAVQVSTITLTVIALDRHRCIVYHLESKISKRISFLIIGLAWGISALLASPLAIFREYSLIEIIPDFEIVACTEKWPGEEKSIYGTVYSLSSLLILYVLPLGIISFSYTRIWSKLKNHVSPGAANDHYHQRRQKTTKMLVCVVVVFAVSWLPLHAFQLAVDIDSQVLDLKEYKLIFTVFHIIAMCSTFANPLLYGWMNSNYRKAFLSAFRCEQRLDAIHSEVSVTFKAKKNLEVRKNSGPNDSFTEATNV
# NPY2 pot ag – human NPY-Y2 potentiation or agonism, primary screen; cells expressing NPY-Y2, potentiator/agonist read-out; activation, % at 3.6 µM; P49146; 220,000 compounds, 0.45% hits; AID 1359; in the data active = activation above about 27%;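 also: cells stimulated with NPY near EC25 plus isoproterenol at EC100; 0% = vehicle plus submaximal agonist and 100% = vehicle plus saturating agonist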
# NPY-Y1 antag ct – counter-screen for NPY-Y2 antagonists: human NPY-Y1 antagonism; 710 compounds, 19% hits; shares compounds with NPY Y2 blocker; inhibition, % at 3.6 µM; cell-based NPY-Y1 antagonism counterscreen; in the data active = inhibition above about 20%;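 also: cells challenged with NPY then isoproterenol with cAMP sensed through a CNG channel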
# NPY-Y2 ant conf – human NPY-Y2 antagonism, confirmation; shares compounds with NPY Y2 blocker; inhibition, % at 2.8 µM; AID 1257; 710 compounds, 32% hits; HEK293 NPY-Y2 CNG channel, membrane potential fluorescence;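 active = mean inhibition of triplicate wells above the hit cutoff set in the primary screen, cut at about 17% in these data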;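 also: 0% = DMSO with NPY challenge and 100% = BIIE0246 high control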
# Starred values were filed as active, the others as inactive; / = no result given. Most compounds without a hit are left out; they make up all but 1.9% or so of the library.
SMILES,NPY-Y1 antag,NPY1 pot ag,NPY Y2 blocker,NPY2 pot ag,NPY-Y1 antag ct,NPY-Y2 ant conf
COc1cccc(C(c2nnnn2Cc2ccccc2)N2CCN(C3CCCC3)CC2)c1OC (stereo not given),0,-34,18*,-12,6,6
CN(Cc1ccc2nonc2c1)Cc1nc(CC2CC2)no1,-2,-6,/,2,/,/
CCn1nnc(-c2ccccc2NC(=O)c2cccc(-n3cnnn3)c2)n1,8,-11,2,-4,/,/
CC(C)(C)NCc1cc(Br)ccc1OCc1cccs1,16,18,20*,29,5,4
CC12CCC(C(=O)N(Cc3ccccc3)Cc3ccccc3)(OC1=O)C2(C)C (stereo not given),19,-37,18*,-31,16,15
O=C(/C=C/c1cccc([N+](=O)[O-])c1)NCCSCc1ccc(Cl)cc1,4,-28,6,-2,/,/
CC1CCC(C(C)C)C(OC(=O)C[n+]2cc(-c3ccc(Cl)cc3)n3c2CCC3)C1 (stereo not given),/,-30,/,-11,/,/
O=C(Cn1cnc2c(nnn2Cc2ccc(F)cc2)c1=O)NCC1CCCO1 (stereo not given),7,-15,4,0,/,/
Cc1ccccc1OCCn1cnc2cc([N+](=O)[O-])ccc2c1=O,1,7,/,3,/,/
Cc1cccc(N2CCN(C3=NC(=O)C(Cc4ccccc4)S3)CC2)c1 (stereo not given),10,-6,6,-2,/,/
COc1ccc(/C=C2/C(=O)OCc3cc(OC)c(OC)cc32)cc1,9,-40,8,-8,/,/
CC(C)COC(=O)c1cccc2c1-c1ccccc1/C2=N\O,13,-42,22*,-8,17,39*
CC(C)Nc1nnc(Sc2ccc(Cl)cc2[N+](=O)[O-])s1,8,-10,21*,-3,0,10
COc1ccccc1OCCCn1c(=O)oc2ccc(C)cc21,9,-20,2,-14,/,/
O=C(Cc1cccc(C(F)(F)F)c1)Nc1ccccc1,2,-13,/,9,/,/
Cc1ccc(NC(=O)c2c(C)nn(-c3ccccc3)c2Cl)c(C)c1,9,12,1,-8,/,/
Cc1cccc(N2CCN(C(=O)CCCOc3ccccc3)CC2)c1C,19,-6,19*,-16,11,12
Nc1c(C(=O)NCc2ccc3c(c2)OCO3)c2nc3ccccc3nc2n1CCCN1CCOCC1,12,-10,19*,-5,17,7
Cc1ccc(SCC(=O)NC(=O)Nc2ccc3c(c2)OCCO3)cc1C,1,-28,19*,1,8,14
Cc1c(O)c(CN2CCCC2)cc2c1oc(=O)c1ccccc12,-17,65*,2,57*,/,/
O=C(COC(=O)CCSc1ccc(Cl)cc1)NCc1ccc(Cl)cc1,11,-33,9,-25,/,/
NC(=O)c1c(NC(=O)COC(=O)c2ccc(S(=O)(=O)Nc3ccccc3)cc2)sc2c1CCCC2,3,2,/,4,/,/
COc1ccc(C(CNC(=O)c2cccc(N(C)C)c2)N2CCCC2)cc1 (stereo not given),-3,1,5,5,/,/
CCOC(=O)c1c(-n2cccc2)sc2c1CCCC2=O,-3,2,25*,12,1,3
O=C(Cn1nc(-c2ccccc2)nc1-c1ccccc1)OC1CCCCC1,8,-25,19*,-21,8,6
SMILES,NPY-Y1 antag,NPY1 pot ag,NPY Y2 blocker,NPY2 pot ag,NPY-Y1 antag ct,NPY-Y2 ant conf
O=C(NC(Nc1nc2ccc([N+](=O)[O-])cc2s1)(C(F)(F)F)C(F)(F)F)c1cccnc1,16,48*,18*,33*,19,6
N=c1c2c(ncn1Cc1ccco1)Oc1c(ccc3ccccc13)C2c1ccccc1 (stereo not given),14,-63,19*,-7,14,12
CCCCSc1nnc(-c2ccc(C)cc2)c2ccccc12,7,8,18*,2,9,13
COc1cccc(-c2cc(C(=O)N3CCCc4ccccc43)no2)c1,17,-25,19*,0,17,9
Cc1ccc(NC(=O)COC(=O)c2ccccc2-c2nc3ccccc3s2)c(C)c1,4,5,6,-8,/,/
O=C1C2C3c4ccccc4C(c4ccccc43)C2c2nc3ccccc3n21 (stereo not given),24*,-18,11,-11,/,/
Cc1ccc2nc(NC(=O)COC(=O)c3ccco3)sc2c1,-5,-7,2,13,/,/
CC(=C/c1ccco1)/C=N/NC(=O)CSc1nnc(SCc2ccc(C)cc2)s1,5,0,10,-3,/,/
O=C(Nc1ccc(OC(F)(F)F)cc1)Nc1cccc([N+](=O)[O-])c1,-9,4,0,12,/,/
